GSK3B inh: human GSK3beta kinase inhibitors, primary screen, biochemical, cell-free homogeneous, HTS. GST-GSK3beta kinase, ADP-Glo luminescence, 60 min; stronger effect = lower value. activity score (negative = inhibition), % at 10 µM. 300,000 compounds, 0.038% hits;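 active = more than half of replicate wells score below -50%, meaning over 50% inhibition versus plate controls; inconclusive = some replicates but at most half score below -50%; inactive = no replicate scores below -50%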;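 note: 0% = median DMSO wells and -100% = median GW8510 positive control wells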
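Test system: GST-tagged human GSK3beta kinase, cell-free; evaluation: activity score scaled between in-plate DMSO and GW8510 controls; measured by: ADP-Glo luminescence; incubation: 60 min reaction, RT; benchmarks: DMSO and 20 µM GW8510; reagent: peptide substrate plus 25 µM ATP (final); medium: Tris/MgCl2 kinase buffer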
STK33 inh: inhibitors of purified STK33 kinase, primary screen, biochemical, ADP-Glo luminescence, homogeneous, cell-free; Serine/threonine-protein kinase 33 (Homo sapiens), Q9BYT3; MBP phosphorylation; inhibition, % at 10 µM; 320,000 compounds, 0.073% hits; AID 2661, 2010;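 active = inhibition at or above 25%, using the most active replicate where run in duplicate; inactive = inhibition below 25%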
CDK5 inh: inhibitors of human CDK5/p35 kinase, primary screen, biochemical, single concentration; Cyclin-dependent kinase 5 (Homo sapiens) + Cyclin-dependent kinase 5 activator 1 (Homo …; Recombinant CDK5/p35, ADP-Glo luminescence, 60 min; inhibition, % at 10 µM; 330,000 compounds, 0.01% hits; AID 488839, 2010;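 active = highest replicate inhibition of at least 50% and at least 75% of replicates reaching 50%; inconclusive = only one of the two criteria met; inactive = both criteria failed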;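 note: plate controls were DMSO neutral control for no effect and GW8510 at 10 µM for full effect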
INS-1E GSIS act: GLuc luminescence reporter in INS-1E cells, primary screen for activators of glucose-dependent secretion of insulin; INS-1E GLuc reporter insulin secretion, 2-3 h; activation, % at 16.6 µM; 370,000 compounds, 0.61% hits; AID 743287, 2014;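 active = lowest replicate activation of at least 40%, so every replicate reaches that level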;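 note: 0% = median of neutral control wells and 100% = median of IBMX positive control wells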
GSK3A inh: blockers of GSK3A enzyme activity – biochemical, luminescence, cell-free homogeneous, HTS, primary screen; Glycogen synthase kinase-3 alpha (Homo sapiens), P49840; GSK-3 alpha kinase, ADP-Glo luminescence, 60 min; inhibition, % at 10 µM; 320,000 compounds, 0.1% hits;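 active = more than half of replicates show inhibition above 20%; inconclusive = some but at most half of replicates above 20% inhibition; inactive = no replicate shows inhibition above 20%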;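 note: GST-tagged GSK-3 alpha with peptide substrate and 25 µM ATP; 0% = DMSO neutral wells and 100% = GW8510 positive control wells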
Target sequence (P49840 whole entry, looked up): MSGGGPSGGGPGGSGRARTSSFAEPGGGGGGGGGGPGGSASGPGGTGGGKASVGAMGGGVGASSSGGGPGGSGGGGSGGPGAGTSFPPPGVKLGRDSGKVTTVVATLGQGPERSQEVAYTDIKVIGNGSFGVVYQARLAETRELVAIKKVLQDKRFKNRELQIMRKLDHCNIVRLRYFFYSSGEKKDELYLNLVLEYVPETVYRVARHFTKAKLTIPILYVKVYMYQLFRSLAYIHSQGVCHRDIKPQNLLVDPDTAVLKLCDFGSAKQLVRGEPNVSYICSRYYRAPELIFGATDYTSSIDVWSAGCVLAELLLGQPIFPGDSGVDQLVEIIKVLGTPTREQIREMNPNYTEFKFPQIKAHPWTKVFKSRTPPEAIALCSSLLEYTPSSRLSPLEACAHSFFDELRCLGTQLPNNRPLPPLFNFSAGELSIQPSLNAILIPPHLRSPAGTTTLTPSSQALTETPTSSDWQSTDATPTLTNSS
HIV Env fusion: inhibitors of HIV-1 Env-driven cell-cell fusion, primary screen, HeLa-JRFL effector, CEM21 target cells, luciferase | inhibition, % at 12.3 µM | 360,000 compounds, 1.1% hits;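 active = mean replicate inhibition score of at least 50 and every replicate individually at or above 50; inconclusive = only one of the two criteria met; inactive = mean below 50 and not all replicates reaching 50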;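 note: 0% = plate neutral controls and 100% = maraviroc near 300 nM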
Starred values were filed as active, the others as inactive; i = inactive; ? = inconclusive; nt = no result given; ! = repeats disagree; [ ] = another dose, or the depositor's remark. Sampled rows, rich in hits. Any-hit rate of the full collection: about 1.4%.

SMILES	GSK3B inh	STK33 inh	CDK5 inh	INS-1E GSIS act	GSK3A inh	HIV Env fusion
CCOC(=O)c1c(CSc2ccc(CC)cc2)oc2ccc(O)c(CN(C)C)c12	1	0	1	786	3	56*
O=S(=O)(NC1CC1)c1ccc(S(=O)(=O)N2CCCc3ccccc32)cc1	-1	-1	6	-17	-2	69*
Cc1ccc2c(CN3CCN(S(=O)(=O)c4ccc5c(c4)OCCO5)CC3)cc(=O)oc2c1C	-3	0	1	nt	0	93*
N#C[C@@H]1[C@@H](c2ccc(-c3ccccc3F)cc2)[C@@H](CO)N1C(=O)Cc1ccccc1	nt	nt	nt	5	nt	-1[16.7 µM]
Nc1nc(Nc2cccc(F)c2)nc(NCCO)c1[N+](=O)[O-]	-19	5	42	14	33	-55
Cc1cccc(COC[C@H](CC(C)C)N2CCN(C(=O)c3ccc(C(F)(F)F)cc3)CCC2=O)c1	nt	nt	nt	-43	nt	42
Cc1noc(C)c1S(=O)(=O)Nc1ccc2c(c1)C(=O)N([C@H](C)CO)C[C@@H](C)[C@H](CN(C)C(=O)Nc1ccccc1)O2	nt	nt	nt	-9	nt	-54[16.7 µM]
CNc1nc(N)c([N+](=O)[O-])c(NCC2CCCO2)n1 (configuration not stated)	-27	4	1	-8	47	-11
O=c1[nH]c(N/N=C\c2ccc3c(c2)OCO3)nc2ccccc12	1	0	-2	-7	0	i
Cc1ccc(/C=N/Nc2ncnc3nc[nH]c23)cc1	-36	5	20	6	41	-11
c1ccc2c(c1)ncn2CCCCOc1ccc2c(c1)CCC2	-2	2	-1	nt	nt	88*
COc1ccccc1NC(=O)N1CCCCN2[C@H](CO)[C@@H](c3ccc(C#CC4CCCC4)cc3)[C@@H]2C1	nt	nt	nt	4	nt	nt
COc1ccc2[nH]c3c(NCCCN4CCCC4=O)ncnc3c2c1	-1	2	-2	48*	3	-25
C[C@H](CO)N1C[C@H](C)[C@@H](CN(C)Cc2ccccc2)Oc2ccc(NC(=O)NC3CCCCC3)cc2CC1=O	nt	nt	nt	-18	nt	-7[16.7 µM]
CSC1=C(C#N)C(c2ccccc2C)C(C#N)=C(N)N1 (configuration not stated)	-6	1	-2	nt	13	62*
COc1ccc(/C=N/NC(=O)c2cc(-c3ccc4c(c3)OCO4)n[nH]2)cc1OC	1	-1	-1	49*	-5	-103
O=C(O)c1cc(/C=N\O)ccc1OCc1ccccc1	1	-1	-2	nt	-2	7
CCOc1ccc(N2CC(C(=O)Nc3ccc(S(=O)(=O)N4CCCCC4)cc3)CC2=O)cc1 (configuration not stated)	-4	0	-3	-12	-2	67*
CCOC(=O)c1c(C)oc2ccc(O)c(CN(C)C)c12	2	-21	0	nt	6	nt
O=C(c1cccc(S(=O)(=O)N2CCCCCC2)c1)N1CCN(c2ccccc2F)CC1	2	1	0	-50	3	-3
O=c1c(O)c(-c2ccc(O)c(O)c2)oc2cc(O)cc(O)c12	-45	38*	-3	nt	57*	-1
CN(C)c1cc[n+](CC(=O)c2ccc(-c3ccccc3)cc2)cc1	2	-1	-3	-42	-1	64*
CO[C@@H]1CN(C)C(=O)c2ccc(NC(=O)C3CC3)cc2OC[C@@H](C)N(CC2CCCC2)C[C@H]1C	nt	nt	nt	-17	nt	nt
CCCNC(=O)N1CC2(CN(Cc3cccc(OC)c3)C2)c2c([nH]c3cc(OC)ccc23)[C@H]1CO	nt	nt	nt	10	nt	-10[16.7 µM]
O=C(Nc1ccc(F)cc1)Nc1ccc2c(c1)[C@@H]1C[C@H](CC(=O)N3CCCCC3)O[C@H](CO)[C@@H]1O2	nt	nt	nt	-8	nt	90*[16.7 µM]
SMILES	GSK3B inh	STK33 inh	CDK5 inh	INS-1E GSIS act	GSK3A inh	HIV Env fusion
COc1ccc2oc(C(=O)Nc3nnc(C)s3)c(C)c2c1	nt	0	-1	53*	-1	-29
CC(C)N(Cc1nc(-c2ccccc2)no1)C(=O)CN(C)S(=O)(=O)c1ccc(Br)cc1	2	0	-4	nt	-1	70*
CCOc1ccc(-c2nc(CSc3nnc(N)s3)cs2)cc1OC	0	nt	0	57*	nt	nt
CCCCN(C)C(=O)C(Cc1ccccc1)NS(=O)(=O)c1ccc2c(c1)CCC(=O)N2 (configuration not stated)	1	1	0	4	0	67*
O=C(CCN1C(=O)/C(=C\c2ccccc2F)SC1=S)N1CCOCC1	nt	nt	nt	42*	nt	30
C=C1SC(=Nc2ccccc2Cl)N(C(=O)c2sc3ccccc3c2Cl)C1(C)C	0	-2	0	13	-1	11
Cc1ccc(C(=O)CC(=O)c2ccccc2C)c(O)c1	2	-2	0	-21	-1	-2
CC=Cc1ccc2n(c1=O)C[C@H]1[C@H](CO)[C@@H](C(=O)NCCC)[C@@H]2N1Cc1cccnc1 (mixture of isomers)	nt	nt	nt	10	nt	nt
O=C(C[C@@H]1C[C@H]2c3cc(NC(=O)NC4CCCCC4)ccc3O[C@H]2[C@@H](CO)O1)NCc1ccncc1	nt	nt	nt	2	nt	61*[16.7 µM]
C[C@H](CO)N1C[C@H](C)[C@H](CN(C)S(=O)(=O)c2ccccc2)Oc2ccc(NC(=O)NC3CCCCC3)cc2CC1=O	nt	1	0	-15	-2	87*
CCC(=O)Nc1ccc2c(c1)OC[C@H](C)N(C(=O)C1CCC1)C[C@H](C)[C@H](OC)CN(C)C2=O	nt	nt	nt	2	nt	nt
O=C(C[C@@H]1C/C=C/CC[C@H](Cc2ccc(F)cc2)C(=O)O[C@H](c2ccccc2)CNC1=O)NCCO	nt	-1	2	-8	-3	67*
CO[C@H]1CC[C@@H]2CCN(C)C(=O)C[C@@H](c3ccccc3)CN(C)C(=O)c3cc(C#N)ccc3OC[C@H]1O2	nt	nt	nt	7	nt	10[16.7 µM]
O=C(CC(NC(=O)c1ccccc1)c1ccccc1)Nc1cccc2ccccc12 (configuration not stated)	-1	-1	-3	95*	-3	-25
Cc1c(O)ccc2c(-c3ccccc3)cc(=O)oc12	-4	-1	0	14	27	33
COc1ccc(CNC(=O)c2c(C)oc3c2C(=O)c2ccccc2C3=O)cc1	1	-1	2	nt	-2	64*

Screening data as filed in PubChem BioAssay.
